High-throughput results: PubChem BioAssay, Sanford-Burnham Center for Chemical Genomics
DNMT1 block: DNMT1 (human) enzyme inhibition | actives 0.83% (n = 360,000) | inhibition (reported as % activation of signal), % at 10 µM | P26358 | DNMT1 molecular beacon, Hinp1I cleavage, fluorescence; in the data active means inhibition above about 50%
SUMO HTRF inh: inhibitors of human SUMOylation (UBC9). P63279. HTRF SUMOylation assay, SAE1/SAE2 + UBC9, in vitro. inhibition, % at 35 µM. actives 0.36% (n = 290,000). AID 2006; in the data active means inhibition above about 50%, passing the limit was not always enough
Target sequence (P63279 whole entry, looked up): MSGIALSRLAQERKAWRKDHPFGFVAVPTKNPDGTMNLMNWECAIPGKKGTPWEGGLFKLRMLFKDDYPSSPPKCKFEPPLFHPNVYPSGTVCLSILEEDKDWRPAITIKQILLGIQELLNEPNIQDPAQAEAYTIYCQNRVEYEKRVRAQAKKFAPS
LMPTP block: LMPTP (human) inhibition | P24666 | recombinant LMPTP-A, OMFP fluorogenic substrate, fluorescence intensity | inhibition, % at 20 µM | actives 0.22% (n = 360,000);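 active means compounds that cut the enzyme signal by at least half of the control window in the single-dose screen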;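 further: plate controls were DMSO wells with enzyme plus substrate for no effect and substrate without enzyme for full effect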
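Test system: LMPTP-A phosphatase enzyme; input: 0.625 nM LMPTP-A final; reagent: OMFP substrate, 400 µM final; compound dosing: 20 µM single dose, 3% DMSO; incubation: 50 min dark incubation at room temperature; measured by: endpoint fluorescence intensity from OMFP dephosphorylation; measure: % inhibition relative to no-enzyme and uninhibited control wells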
STEP inh: inhibitors of human striatal-enriched phosphatase STEP; recombinant STEP, OMFP fluorogenic substrate, fluorescence; actives 0.25% (n = 360,000); P54829; AID 588621; inhibition, % at 20 µM;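 active means inhibition at 20 µM, scaled per plate between control wells, above about 37%, limit read from the data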;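 further: 0% = DMSO with enzyme and substrate and 100% = substrate only without enzyme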
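Material: STEP (striatal-enriched tyrosine phosphatase) enzyme, cell-free | Medium: 50 mM Bis-Tris pH 6.0 with 2.5 mM DTT and 0.005% Tween 20 | Read-out: Percent inhibition scaled to no-enzyme and uninhibited-enzyme controls, plate-pattern corrected | Signal: Fluorescence read at 480 nm ex / 540 nm em | Times: 20 min reaction, room temperature, in the dark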
SUMO1-SIM PPI: modulators of human SUMO1-mediated protein-protein interactions. P63165. SUMO1 binding to a labelled peptide, TR-FRET, 1 h. inhibition, % at 20 µM. actives 0.33% (n = 360,000). AID 602429; in the data active means inhibition above about 37%
Target sequence (P63165 whole entry, looked up): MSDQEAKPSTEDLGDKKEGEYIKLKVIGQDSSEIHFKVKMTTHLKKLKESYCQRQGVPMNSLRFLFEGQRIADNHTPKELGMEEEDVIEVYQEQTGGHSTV
Scp-1 inhibitor: blocks human Scp-1 phosphatase activity; actives 0.88% (n = 340,000); Recombinant Scp1, phosphopeptide, malachite green phosphate absorbance; inhibition, % at 20 µM;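 active means inhibition above about 50% at 20 µM, limit read from the data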;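 further: plate controls were DMSO wells with enzyme for no effect and wells lacking enzyme for full effect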
Target sequence (Q9GZU7 76-261 limits assumed): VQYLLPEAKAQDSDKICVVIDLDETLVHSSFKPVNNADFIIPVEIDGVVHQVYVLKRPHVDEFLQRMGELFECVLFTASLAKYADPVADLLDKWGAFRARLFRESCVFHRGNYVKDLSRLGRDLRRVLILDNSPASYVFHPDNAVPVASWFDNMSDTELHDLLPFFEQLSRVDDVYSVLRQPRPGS
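System: SCP-1 catalytic domain; Reagent: Phospho 17-mer peptide substrate; Doses: one concentration, 20 µM, with 1.0% DMSO; Incubation: 45 min room-temperature reaction, 5 min colour, 30 min stabiliser; Signal: Phosphate-binding colour reagent, absorbance read at 630 nm.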
Scp1 confirm: confirmation of human Scp-1 phosphatase inhibitors | shares compounds with Scp-1 inhibitor | recombinant SCP-1 catalytic domain, phosphate release, malachite green absorbance | inhibition, % at 20 µM | actives 61% (n = 2,500);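 further: plate controls were DMSO with enzyme for no effect and buffer wells lacking enzyme for full effect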
MG interference: colorimetric interference in Scp-1 counter-screen; apparent inhibition (interference), % at 20 µM; AID 540313; Colorimetric interference counterscreen, malachite green absorbance 630 nm; shares compounds with Scp-1 inhibitor; 2,500 tested, under 10 active;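 further: compounds added after enzyme reaction finished so only phosphate colour detection is probed; plate controls were DMSO wells with completed Scp-1 reaction for no effect and substrate wells lacking enzyme for full effect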
Scp-1 Tm shift: validation of human Scp-1 inhibitors by thermal shift binding; shares compounds with Scp-1 inhibitor; Recombinant SCP1, Sypro Orange thermal shift Tm; actives 25% (n = 1,500); thermal shift relative to vanadate control, % at 40 µM; AID 540329;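 active means substances whose mean melting-temperature shift, as a percentage of the reference inhibitor's shift, reaches about 5.3%, limit read from the data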;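 further: 0% = Tm of DMSO wells and 100% = Tm with sodium orthovanadate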
Numbers without * were called inactive; x = no result shown. The list is not random: actives were taken first. Their share in the collection is about 1.9%.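 How the source made its calls, unless noted: active means inhibition of at least 30% at 20 µM; inactive means the rest.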

SMILES | DNMT1 block | SUMO HTRF inh | LMPTP block | STEP inh | SUMO1-SIM PPI | Scp-1 inhibitor | Scp1 confirm | MG interference | others
COc1ccc(-c2cc(=O)c3ccc(O)cc3o2)cc1 | -3.1 | x | 0.9 | -2.2 | -4.5 | -4.3 | x | x
CC(=O)N1C(=O)/C(=C2\SC(=S)N(NS(=O)(=O)c3ccc(C)cc3)C2=O)c2ccccc21 | 4.0 | 8.5 | 3.7 | 11.0 | 3.5 | -3.4 | x | x
CCc1ccc(CN(C)C(=O)c2cc(COc3ccc(OC)cc3Cl)on2)nc1 | -1.1 | 11.0 | 1.0 | 0.9 | 1.9 | -1.8 | x | x
COc1ccc2nc(Nc3nc(CSc4nnnn4-c4ccccc4)cc(=O)[nH]3)nc(C)c2c1 | -5.7 | 22.8 | 2.1 | 3.9 | 0.4 | 82.6* | 9.7 | -7.3
COc1ccccc1CC(=O)N1CCN(c2cccc(Cl)c2)CC1 | -4.0 | 12.0 | 0.6 | 0.9 | 11.1 | -9.5 | x | x
Cc1ccc(/C=C2\SC(=S)N(c3cccnc3)C2=O)o1 | -0.6 | 69.6 | 0.8 | 5.0 | -6.4 | -5.4 | x | x
COc1ccc(NC(=O)CSc2sc3c(O)cc(=O)[nH]c3c2C#N)c(OC)c1 | 24.4 | 7.2 | 55.6* | 21.0 | 18.4 | 64.4* | 67.8* | -9.0 | Scp-1 Tm shift=7.8*
O=C(NC(=S)Nc1ccc(S(=O)(=O)NC2CCCCC2)cc1)c1cccs1 | -11.8 | 4.6 | 2.2 | 1.0 | 2.7 | -13.1 | x | x
CSc1nc2nccc(-c3ccc(Cl)cc3)n2n1 | 9.5 | 6.8 | 24.9 | 5.2 | 1.4 | 84.1* | 71.4* | -14.5 | Scp-1 Tm shift=-22.2
Cc1ccc(C)c(N2CCN(C(=O)c3ccc(CSc4nc5ccncc5[nH]4)cc3)CC2)c1 | -3.6 | 5.8 | 27.9 | -0.2 | -1.8 | 56.2* | -15.7 | -4.0
O=C(Nc1ccc(F)cc1)c1cccc(N2C(=O)c3ccccc3C2=O)c1 | -0.5 | 25.8 | 1.5 | 13.3 | 20.9 | 81.7* | 55.4* | -5.2 | Scp-1 Tm shift=-2.9
Cc1ccc(C)c(C(=O)Nc2ccncc2)c1 | 1.3 | 15.9 | -2.8 | 0.2 | 1.5 | 78.1* | -9.3 | -10.1
Cc1ccc(C(=O)OCC(=O)NNC(=O)c2ccc([N+](=O)[O-])cc2)o1 | 1.7 | x | 14.4 | 3.5 | 1.2 | 5.0 | x | x
COc1ccc(-c2csc(NC(=S)NC(=O)/C=C/c3ccco3)n2)cc1Br | 39.6 | 39.6 | 1.8 | 2.6 | 5.0 | 2.7 | x | x
Cc1c(N2C(=O)CSC2c2ccco2)c(=O)n(-c2ccccc2)n1C (stereo not drawn) | -1.6 | 5.3 | -1.0 | -1.8 | -0.8 | 2.7 | x | x
Cc1cc(N2CCN(S(=O)(=O)c3ccc(Cl)cc3)CC2)c2ccccc2n1 | -3.3 | 10.9 | 47.5 | -0.3 | -3.4 | 4.6 | x | x
COc1ccc(Cl)cc1C(=O)OCC(=O)c1c(N)n(C)c(=O)n(C)c1=O | 2.6 | x | 0.2 | -0.8 | 5.4 | x | x | x
CCN(CC)CCCN(C(=O)c1ccc(Br)cc1)c1nc(-c2ccc(OC)cc2)cs1 | 5.4 | -11.2 | 0.4 | 0.6 | -5.1 | 6.0 | x | x
Cc1cc(C(=O)O)ccc1-c1ccc(/C=C2\NC(=O)N(Cc3ccccc3Cl)C2=O)o1 | 63.8* | 31.5 | 2.9 | 2.1 | 18.7 | 64.9* | 74.6* | -0.2 | Scp-1 Tm shift=9.3*
O=C(CSc1nc2c(sc3ccccc32)c(=O)n1CCO)NCc1ccco1 | 25.1 | 1.6 | 1.3 | 2.8 | 5.4 | 73.9* | 63.9* | -6.8 | Scp-1 Tm shift=-18.9
NC(=O)CC(NC(=O)Cc1cccc2ccccc12)c1ccc(NCC2CC2)c([N+](=O)[O-])c1 (stereo not drawn) | 32.3 | 46.3 | 1.6 | 2.2 | -7.1 | 0.6 | x | x
